The entries come from a sample that favours hits as a whole.
HUVEC inhibit: inhibitors of HUVEC proliferation, primary screen, cell-based, 384-well. CellTiter-Glo luminescence, 72 h; active compounds read low. viability, % at 10 µM (by protocol). actives 1.1% (n = 86,000). AID 648, 2007;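 active = viability at or below 30%; inactive = viability above 30%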
bCat KO growth: primary screen for growth suppressors in beta-catenin knockout HCT116 cells (colon tumor, human); HCT116 beta-catenin knockout viability, CellTiter-Glo, 60 h; active compounds read low; viability, % at 10 µM; actives 1.5% (n = 140,000); AID 818, 2007;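 active = viability at or under a set limit, the compound median less 4 SD, cut at about 6% in these data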
H69AR inhibit: proliferation blockers of H69AR lung cancer cells, primary screen, cell-based, human, 86K library; H69AR lung tumor viability, ATP luminescence, 72 h; active compounds read low; viability, % at 10 µM; actives 6% (n = 85,000);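 active = viability at or below 40%; inactive = viability above 40%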;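 also: multidrug resistant small cell line overexpressing MRP-1 efflux transporter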
Fibroblast inh: antiproliferative effect on LL 47 fibroblasts – human, LL 47 cells, CellTiter-Glo luminescence, primary screen; LL 47 human lung fibroblast viability, ATP luminescence; active compounds read low; viability, % at 10 µM; actives 1.1% (n = 85,000); AID 719, 2007;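 active = viability at or below 50% in the single dose screen; inactive = viability above 50%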;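 also: compound exposure lasted 72 h before the ATP readout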
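test system = LL 47 human lung fibroblasts | amount = 1,150 fibroblasts seeded per well | medium = 15% FBS in IMEM | times = overnight cell rest, 72 h compound treatment at 37 °C | measured by = CellTiter-Glo luminescence measuring cellular ATP | read-out = viability percentage against median untreated-cell control | benchmarks = cell-only wells, no compound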
PTEN del growth: growth suppression of PTEN-null HCT116, primary screen, cell-based, CellTiter-Glo | HCT116 PTEN-null viability, 60 h; active compounds read low | viability, % at 10 µM | actives 1.2% (n = 140,000);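 active = viability at or below a set limit, 4 SD under the median of all tested compounds, cut at about 3.7% in these data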;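 also: PTEN knockout HCT116 line with beta catenin targeted HCT116 as companion control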
Numbers stand for hits; i = inactive; nt = no result given.

SMILES	HUVEC inhibit	bCat KO growth	H69AR inhibit	Fibroblast inh	PTEN del growth
c1ccc(Cn2nnnc2C(c2ccccc2)N2CCN(c3nc4ccccc4s3)CC2)cc1 (stereo unspecified)	i	i	i	i	i
COc1ccc(Nc2nc(-c3sc(NC(C)=O)nc3C)cs2)cc1	i	i	13.4	i	i
CN=C1SC(CC(=O)Nc2sc3c(c2C#N)CCCC3)C(=O)N1C (stereo unspecified)	i	i	20.5	i	i
COc1cc(C2Sc3ccccc3NC3=C2C(=O)OC3)cc(OC)c1OC (stereo unspecified)	i	i	14.5	i	i
Cc1ccc(C(=O)Nc2sc3c(c2C(=O)NCc2ccco2)CCCC3)cc1	i	i	11	i	i
Cc1ccc(NC(=O)COC(=O)Cc2ccsc2)cc1S(=O)(=O)N1CCOCC1	nt	i	nt	nt	i
COc1ccc(/C=C/c2cc(-c3ccc(C)cc3)o[n+]2C)cc1	nt	1.2	nt	nt	1.5
COc1ccc2cc(C(c3nnnn3Cc3ccccc3)N3CCCCCC3)c(=O)[nH]c2c1 (stereo unspecified)	i	nt	i	i	nt
O=c1[nH]c(=O)n(Cc2ccccc2)c2nc(-c3ccc(Oc4ccc(F)cc4)c([N+](=O)[O-])c3)n(CCO)c12	nt	0.8	nt	nt	1.1
COc1ccc(-c2coc3cc4oc(=O)c5ccccc5c4cc23)cc1F	nt	4.5	nt	nt	i
CCOC(=O)c1ccc(NC(=O)CCc2nc(-c3ccc(C)cc3)no2)cc1	30	i	i	i	i
COc1ccc(-c2nnc(SCC(=O)Nc3ncc(C)s3)n2-c2ccccc2)cc1OC	i	i	16.7	i	i
CCOC(=O)N1CCC(Nc2cc(C)nc3c(-c4ccccc4OC)c(C)nn23)CC1	i	i	37.1	i	i
CCCN1C=CC(=C2C(=O)c3ccccc3C2=O)C=C1	i	i	i	i	i
CCOC(=O)/C(=N\Nc1ccc(OC)cc1)c1csc(Nc2ccccc2)n1	i	i	24	i	i
CCOC(=O)c1cccc(NC(=O)c2cccnc2)c1	i	i	31	nt	i
Cc1ccnc2ccc(-c3nc4ccccc4o3)cc12	29.7	i	i	i	i
O=C(CCSc1ccc(Cl)c(Cl)c1)NC12CC3CC(CC(C3)C1)C2	nt	i	nt	nt	i
O=C(CCN1CCOCC1)c1ccccc1	i	1.2	i	i	1.0
Cc1ccccc1NC(NC(=O)c1cccs1)C(Cl)(Cl)Cl (stereo unspecified)	nt	i	nt	nt	i
O=C(Nc1ccc(-c2noc(-c3cccs3)n2)cc1)c1cccnc1	i	i	10	i	i
O=C(CSc1nc2ccccc2c(=O)n1CC1CCCO1)NCC1CCCO1 (stereo unspecified)	i	i	i	i	i
N#CCCSc1nc(N2CCOCC2)c2c(c1C#N)CCCC2	i	i	38	i	i
CCOc1ccc(C2Nc3ccc4ccccc4c3-c3c2c(=O)oc2ccccc32)cc1 (stereo unspecified)	nt	2.7	nt	nt	i
Cc1ccccc1NC(=O)CC1SC(=O)N(c2ccccc2)C1=O (stereo unspecified)	i	i	i	i	i
SMILES	HUVEC inhibit	bCat KO growth	H69AR inhibit	Fibroblast inh	PTEN del growth
Cc1ccccc1N1C(=O)c2sc3nc4c(c(=O)n3c2C1=O)CCC4	i	i	3.4	i	i
Cc1cc(C(=O)N/N=C/c2cccc([N+](=O)[O-])c2)c(C)o1	nt	i	nt	nt	i
CC(C)CNC(=O)CSc1nc(-c2cccs2)cc(C(F)(F)F)n1	i	i	i	i	i
NS(=O)(=O)c1ccc(CCNC(=S)Nc2ccccc2)cc1	nt	i	nt	nt	i
C/C(=N\NC(=O)C(C)n1nc(C)c([N+](=O)[O-])c1C)c1ccccc1O (stereo unspecified)	nt	6.1	nt	nt	i
CCOC(=O)Nc1sc2c(c1C#N)CCC(C)C2 (stereo unspecified)	i	i	i	i	i
Oc1ccc(N=Nc2cccc(C(F)(F)F)c2)cc1C=Nc1ccc(N2CCOCC2)cc1	nt	4.1	nt	nt	i
CS(=O)(=O)N1CCN(c2ccc(NC(=O)c3ccc(-c4ccc(Cl)cc4)o3)cc2)CC1	i	i	29	i	i
CCN(CC)c1ccc(NC(=O)c2cccc(F)c2)c(C)c1	i	i	28	i	i
CN1CC=C2C(C#N)=C(N)C(C#N)(C#N)[C@H](c3cccc(Cl)c3)C2C1 (stereo partly specified)	i	i	i	i	i
O=[N+]([O-])c1ccc(Oc2cccc(Br)c2)c2ccncc12	i	i	18	i	i
CCC1CCCCN1S(=O)(=O)c1ccc(C(=O)Nc2nnc(-c3cccs3)o2)cc1 (stereo unspecified)	i	i	20	i	i
O=C1c2ccccc2C(=O)N1CCCCN(C(=O)c1cc([N+](=O)[O-])ccc1Cl)c1ccc(Cl)cc1	nt	i	nt	nt	i
O=C(COC(=O)CNC(=O)c1ccccc1)Nc1nc(-c2ccccc2)cs1	nt	i	nt	nt	i
Cc1nc2c(n1C1CCCCC1)C(=O)c1ccccc1C2=O	nt	i	nt	nt	i
Cc1cc(NC(=O)Nc2cccc(C(F)(F)F)c2)no1	i	i	i	i	i
CC(C)c1ccc(N2C(=O)CC(Sc3ncn[nH]3)C2=O)cc1 (stereo unspecified)	i	i	i	i	i
CC1(C)CC(=O)C2=C(C1)OC(/N=C/N1CCOCC1)=C(C#N)C2c1ccccc1 (stereo unspecified)	i	i	i	i	i
Cn1cc([N+](=O)[O-])c(C(=O)Nc2ccn(Cc3c(F)c(F)cc(F)c3F)n2)n1	nt	3.0	nt	nt	3.1
O=C(Nc1sc2c(c1C(=O)NC1CC1)CCCCCC2)c1ccco1	i	i	30	i	i
CC(C)OCCCNC(=O)c1ccncc1	i	i	i	i	i
Cn1cnnc1Sc1ccc(C(=O)NCCC23CC4CC(CC(C4)C2)C3)cc1[N+](=O)[O-]	nt	i	nt	nt	i
COc1ccccc1N1CCN(C(=O)C2c3ccccc3Oc3ccccc32)CC1	i	i	30.2	i	i
Oc1ccccc1-c1cc(-c2ccccc2Cl)[nH]n1	25	i	22	i	i
Cc1ccc(C(=O)c2oc3ccccc3c2NC(=O)c2cc(-c3ccccc3O)n[nH]2)cc1	nt	i	nt	nt	i
SMILES	HUVEC inhibit	bCat KO growth	H69AR inhibit	Fibroblast inh	PTEN del growth
c1ccc(CCNc2ncnc3c2cnn3-c2ccccc2)cc1	i	i	i	i	i
CC(C)c1ccc(/C=N/NC(=O)c2c(Cl)cnn2C)cc1	nt	i	nt	nt	i
CCN(C1CCCCC1)S(=O)(=O)c1ccc(S(=O)(=O)N(CC(=O)Nc2ccccc2)C2CC2)cc1	i	i	i	i	i
CCOC(=O)c1c2c(n(C)c1C)C(=O)C(=O)c1ccc(Br)cc1-2	3.3	nt	1.6	3.0	nt
COc1ccc(C)cc1Nc1cc(C)nc2nc(C)nn12	i	i	25.1	i	i
CC(NC(=O)c1ccc([N+](=O)[O-])cc1[N+](=O)[O-])c1ccc(-c2ccccc2)cc1 (stereo unspecified)	nt	i	nt	nt	i

Compound activity deposited in PubChem BioAssay by SRMLSC.
